Laboratory results as given in article PMC10681497 (CPT: Pharmacometrics & Systems Pharmacology, 2023).
Read-outs that look alike come from different tables or passages of the source.

Assays:
Population PK analysis = assay type: in vivo, human
How it was run: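 A prior two‑compartment NONMEM model was refined, keeping its interindividual random effects. Covariates were tested on CL/F, Vc/F (age, body weight), Vp/F (body weight) and Ka (sex, fasting, PPI, H2B). Selection used stepwise forward addition (p 0.05) and backward elimination (p 0.005) by likelihood ratio test. Evaluation used nonparametric bootstrap and prediction‑corrected VPC.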

[1] = Simulated steady-state exposure; details: human, plasma, oral, 13.5 mg
How it was run: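 Each patient's dense steady‑state post hoc concentration‑time profile was simulated from the updated population PK model. Cmax,ss, Cmin,ss and AUCss were then derived by noncompartmental methods, with oral once‑daily dosing of 13.5 mg.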

[2] = system: serum phosphate concentration; experiment: Exposure-response Emax model of serum phosphate change from baseline; parameters: species or system human; details: in vivo
How it was run: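 Serum phosphate was measured in serum chemistry in 300 pooled monotherapy patients from FIGHT‑101, ‑102 and ‑202. The change from baseline was the mean of C1D8 and C1D15. A three‑parameter Emax nonlinear model related this change to model‑derived AUCss, with baseline serum phosphate as a covariate. Parameters were the maximum change (Emax) and the exposure giving 50% of the maximum increase.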

[3] = system: serum creatinine concentration; experiment: Exposure-response Emax model of serum creatinine percent change from baseline; assay type: in vivo, human
How it was run: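 Serum creatinine was measured in routine serum chemistry in 300 pooled monotherapy patients from FIGHT‑101, FIGHT‑102 and FIGHT‑202, using the mean of C1D8 and C1D15. A three‑parameter Emax nonlinear model related percent change from baseline to AUCss. Emax is the maximum change, with a half‑maximal exposure term. For prediction, AUCss was the mean post hoc value at 13.5 mg q.d. and was dose‑scaled for 6, 9 and 20 mg.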

[4] = system: patients with CCA with FGFR2 fusions/re‐arrangements; details: for Median PFS: 13.5 mg once daily
OCT2 = details: read-out: IC50, OCT2; cited from earlier work
MATE1 = details: read-out: IC50, MATE1; cited from earlier work
[5] = previously characterized; cited from earlier work
[6] = previously characterized; cited from earlier work; remark: listed apart in the source
[7] = cited from earlier work
[8] = covariate effect, final population PK model
[9] = FIGHT-106, healthy participants, 13.5 mg

For `CCN1C(=O)N(c2c(F)c(OC)cc(OC)c2F)Cc2cnc3[nH]c(CN4CCOCC4)cc3c21` [pemigatinib], the “Reduction in K a with use of PPI” value (Population PK analysis; concomitant PPI vs no PPI) was 62%, the “Body weight on V c/F” value (Population PK analysis; [8]) was 0.842% and the “Body weight to V p/F” value (Population PK analysis; [8]) was 1.13%. For the same molecule, the “H2B antagonist on D1” value (Population PK analysis; [8]) was −33.4%, the “Male sex on CL/F” value (Population PK analysis; [8]) was 26.2% and the “Male sex on K a” value (Population PK analysis; [8]) was −58.3%. The “PPI on K a” value (Population PK analysis; [8]) was −62.0%, the “Phosphate binder on CL/F” value (Population PK analysis; [8]) was −15.5% and the “D1 (duration of zero-order drug release), population mean” value (Population PK analysis; final population PK model) was 0.810 h. For the same molecule, the “K a (absorption rate constant), population mean” value (Population PK analysis; final population PK model) was 3.67 h⁻¹, the “CL/F (apparent clearance), population mean” value (Population PK analysis; final population PK model, 467 participants) was 10.7 L/h and the “Higher CL/F in men compared with women” value (Population PK analysis; human, in vivo) was 26.2%. The “Lower K a in men compared with women” value (Population PK analysis; human, in vivo) was 58.3%, the “Reduction in D1 with use of H2B” value (Population PK analysis; human, in vivo) was 33.4% and the Vd/F (Population PK analysis; human, plasma, oral) was 118 L. For the same molecule, the “Reduction in CL/F with use of phosphate-binding agents” value (Population PK analysis; users vs nonusers) was 15.5%, the AUC [1] was 2.85 µM·h and the “Reduction from baseline per 1-mg/dL increase in baseline serum phosphate level” value [2] was “less than or equal to 0.185 mg/dL”. For the same molecule, the “Estimated percentage change from baseline in serum creatinine concentration” value (shortened to “Estimated percentage change”) ([3]; 6 mg, dose-scaled mean post hoc AUCss) was 14.2%, the “Estimated percentage change” value ([3]; 9 mg, dose-scaled mean post hoc AUCss) was 18.3% and the “Estimated percentage change” value ([3]; 13.5 mg q.d., mean post hoc AUCss) was 22.7%. For the same molecule, the “Estimated percentage change” value ([3]; 20 mg, dose-scaled mean post hoc AUCss) was 26.9%, the “Model predicted ORR” value ([4]; 6 mg, model on mean change from baseline in serum phosphate) was 29.7% and the “Model predicted ORR” value ([4]; 9 mg, model on mean change from baseline in serum phosphate) was 41.4%. For the same molecule, the “Model predicted ORR” value ([4]; 13.5 mg, model on AUCss, mean AUCss 2850 h∙nM) was 45.2%, the “Model predicted ORR” value ([4]; 13.5 mg, model on mean change from baseline in serum phosphate) was 47.1% and the “Model predicted ORR” value ([4]; 20 mg, model on mean change from baseline in serum phosphate) was 46.8%. The “Median PFS” value ([4]; AUCss first quartile) was 6.93 months, the “Median PFS” value ([4]; AUCss fourth quartile) was 7.03 months and the “Median PFS” value ([4]; AUCss second quartile) was 6.93 months. For the same molecule, the “Median PFS” value ([4]; AUCss third quartile) was 9.20 months, the IC50 (OCT2) was 75 nM and the IC50 (MATE1) was 1100 nM. The pH-dependent solubility [5] was “poorly soluble at pH > 2”, the Permeability [6] was “high permeability” and the “Increase in AUC on co-administration of the H2B ranitidine” value [7, 9] was 3%. The “Reduction in C max on co-administration of the H2B ranitidine” value [7, 9] was 2% and the “Effect of concomitant PPI esomeprazole on pemigatinib exposure” value ([7]; FIGHT-106) was “only a modest effect”.
